# The source made the active and inactive calls. The calls are words filed in the database; no cut-off is given here.
# Assays:
# Assay type in all cases: functional
# Staphylococcus aureus [1] = assay: Antibacterial activity against Staphylococcus aureus assessed as growth inhibition at 5 ug/disc after 24 hrs by disc diffusion method; settings: read-out: DIZ
# Summary of the method: (§1)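 Disc diffusion: 100 µL of each bacterial culture (10^6 CFU/mL), grown 18 h in nutrient broth, spread onto meat peptone agar in Petri dishes. Compound-loaded discs applied. Plates incubated 24 h at 37 °C. Inhibition zone diameter measured in mm. Treatments replicated 3-5 times, reported as mean ± S.E.M.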
# [2] = test system: Staphylococcus epidermidis; assay: Antibacterial activity against Staphylococcus epidermidis assessed as growth inhibition at 5 ug/disc after 24 hrs by disc diffusion method; settings: read-out: DIZ
# Summary of the method: (§2)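 Disc diffusion: 100 µL inoculum (10^6 CFU/mL, grown 18 h in nutrient broth) spread on meat peptone agar plates; discs applied and incubated 24 h at 37 °C. Inhibition zone diameters measured in mm; 3-5 replicates, mean ± S.E.M.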
# Enterococcus faecalis [3] = assay: Antibacterial activity against Enterococcus faecalis assessed as growth inhibition at 50 ug/disc after 24 hrs by disc diffusion method; settings: for zone of inhibition at 50 µg/disc: read-out: DIZ; summary of the method: as §1
# Micrococcus luteus [4] = assay: Antibacterial activity against Micrococcus luteus assessed as growth inhibition at 5 ug/disc after 24 hrs by disc diffusion method; settings: read-out: DIZ; summary of the method: as §2
# Staphylococcus aureus [5] = assay: Antibacterial activity against Staphylococcus aureus assessed as growth inhibition at 50 ug/disc after 24 hrs by disc diffusion method; settings: for zone of inhibition at 50 µg/disc: read-out: DIZ; summary of the method: as §1
# [6] = test system: Staphylococcus epidermidis; assay: Antibacterial activity against Staphylococcus epidermidis assessed as growth inhibition at 50 ug/disc after 24 hrs by disc diffusion method; settings: for zone of inhibition at 50 µg/disc: read-out: DIZ; summary of the method: as §1
# Micrococcus luteus [7] = assay: Antibacterial activity against Micrococcus luteus assessed as growth inhibition at 50 ug/disc after 24 hrs by disc diffusion method; settings: for zone of inhibition at 50 µg/disc: read-out: DIZ; summary of the method: as §1
# Staphylococcus aureus [8] = assay: Antibacterial activity against Staphylococcus aureus assessed as growth inhibition at 500 ug/disc after 24 hrs by disc diffusion method; settings: for zone of inhibition at 500 µg/disc: read-out: DIZ; summary of the method: as §2
# [9] = test system: Staphylococcus epidermidis; assay: Antibacterial activity against Staphylococcus epidermidis assessed as growth inhibition at 500 ug/disc after 24 hrs by disc diffusion method; settings: for zone of inhibition at 500 µg/disc: read-out: DIZ; summary of the method: as §1
# Enterococcus faecalis [10] = assay: Antibacterial activity against Enterococcus faecalis assessed as growth inhibition at 5 ug/disc after 24 hrs by disc diffusion method; settings: read-out: DIZ; summary of the method: as §2
# Enterococcus faecalis [11] = assay: Antibacterial activity against Enterococcus faecalis assessed as growth inhibition at 500 ug/disc after 24 hrs by disc diffusion method; settings: read-out: DIZ; summary of the method: as §1
# Staphylococcus aureus [12] = assay: Antibacterial activity against Staphylococcus aureus assessed as growth inhibition at 25 ug/disc after 24 hrs by disc diffusion method; settings: read-out: DIZ; summary of the method: as §1
# [13] = test system: Staphylococcus epidermidis; assay: Antibacterial activity against Staphylococcus epidermidis assessed as growth inhibition at 25 ug/disc after 24 hrs by disc diffusion method; settings: read-out: DIZ; summary of the method: as §1
# Enterococcus faecalis [14] = assay: Antibacterial activity against Enterococcus faecalis assessed as growth inhibition at 25 ug/disc after 24 hrs by disc diffusion method; settings: read-out: DIZ; summary of the method: as §1
# Micrococcus luteus [15] = assay: Antibacterial activity against Micrococcus luteus assessed as growth inhibition at 25 ug/disc after 24 hrs by disc diffusion method; settings: read-out: DIZ; summary of the method: as §1
# Micrococcus luteus [16] = assay: Antibacterial activity against Micrococcus luteus assessed as growth inhibition at 500 ug/disc after 24 hrs by disc diffusion method; summary of the method: as §1
Compound,zone of inhibition at 5 µg/disc [2],zone of inhibition at 50 µg/disc (Enterococcus faecalis [3]),zone of inhibition at 5 µg/disc (Micrococcus luteus [4]),growth inhibition (GI) (Staphylococcus aureus [5]),growth inhibition (GI) [6],growth inhibition (GI) (Enterococcus faecalis [3]),growth inhibition (GI) (Micrococcus luteus [7]),zone of inhibition at 500 µg/disc (Staphylococcus aureus [8]),zone of inhibition at 50 µg/disc (Staphylococcus aureus [5]),zone of inhibition at 50 µg/disc [6],zone of inhibition at 5 µg/disc (Enterococcus faecalis [10]),zone of inhibition at 500 µg/disc (Enterococcus faecalis [11]),zone of inhibition at 50 µg/disc (Micrococcus luteus [7]),other results
NC[C@H]1O[C@H](O[C@H]2[C@H](O)[C@@H](O[C@H]3O[C@H](CO)[C@@H](O)[C@H](N)[C@H]3O)[C@H](N)C[C@@H]2N)[C@H](O)[C@@H](O)[C@@H]1O [KANAMYCIN],20.5 mm,17.9 mm,16 mm,–,–,–,–,–,–,–,–,–,–,zone of inhibition at 5 µg/disc (Staphylococcus aureus [1]): 16.3 mm
C[C@@H]1C[C@@]12C(=O)OC(=O)C1=C(C(=O)C[C@H]3C(C)(C)CCC[C@]13C)[C@H]2O,–,–,–,inactive,inactive,inactive,inactive,–,–,–,–,–,–,–
CC1=C(C)[C@@H]2CC(=O)C3=C(C(=O)C(=O)[C@]4(C[C@@H]4C)[C@@H]3O)[C@@]2(C)CC1,15.9 mm,24 mm,16.3 mm,–,–,–,–,30.6 mm,22.6 mm,24.1 mm,23.2 mm,28.7 mm,–,zone of inhibition at 5 µg/disc (Staphylococcus aureus [1]): 12.9 mm; zone of inhibition at 500 µg/disc [9]: 29.3 mm; zone of inhibition at 25 µg/disc (Staphylococcus aureus [12]): 21.5 mm; zone of inhibition at 25 µg/disc [13]: 23.2 mm; zone of inhibition at 25 µg/disc (Enterococcus faecalis [14]): 22 mm; zone of inhibition at 25 µg/disc (Micrococcus luteus [15]): 27.9 mm
C[C@H]1C[C@]12C(=O)OC(=O)C1=C(C(=O)C[C@H]3C(C)(C)CCC[C@]13C)[C@H]2O,–,–,–,inactive,inactive,inactive,inactive,–,–,–,–,9.6 mm,–,growth inhibition (GI) (Staphylococcus aureus [8]): inactive; growth inhibition (GI) [9]: inactive; growth inhibition (GI) (Micrococcus luteus [16]): inactive
CC1=C(C)[C@@H]2CC(=O)C3=C(C(=O)OC(=O)[C@@]4(C[C@H]4C)[C@@H]3O)[C@@]2(C)CC1,–,–,–,inactive,inactive,inactive,inactive,–,–,–,–,–,–,–
CC(C)c1cc2c(c(O)c1O)[C@@]1(C)CCCC(C)(C)[C@@H]1CC2=O [DEMETHYLCRYPTOJAPONOL],16 mm,11.3 mm,13.5 mm,–,–,–,–,15.8 mm,11.8 mm,13.7 mm,15.2 mm,–,9 mm,–
CC(C)c1cc2c(c(O)c1O)[C@@]1(C)CCCC(C)(C)C1=C(O)C2=O [14-DEOXYCOLEON U],–,10.5 mm,–,–,–,–,–,17.8 mm,10.2 mm,10.2 mm,–,16.8 mm,9 mm,zone of inhibition at 500 µg/disc [9]: 18.2 mm; zone of inhibition at 500 µg/disc (Micrococcus luteus [16]; read-out: DIZ): 14.8 mm
CC(C)c1cc2c(c(O)c1O)[C@@]1(C)CCCC(C)(C)[C@@H]1[C@@H](O)C2=O [6-ALPHA-HYDROXYDEMETHYL-CRYPTOJAPONOL],21.2 mm,13.8 mm,17.7 mm,–,–,–,–,22.5 mm,11 mm,11.5 mm,20.2 mm,–,9.1 mm,–
